Rows were chosen to be rich in hits. Some 4% of all compounds tested hit in one or more screens of this group.
KCNK9 block = KCNK9 potassium channel inhibitors, primary screen, HEK293 cells, thallium flux; Potassium channel subfamily K member 9 (Homo sapiens), Q9NPC2; FluxOR thallium flux fluorescence; active compounds read low; B-score at 10 µM; 1.2% of 310,000 active;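 active means ratio B-score over 3 SD below the library mean, with starting fluorescence within 5 SD of its mean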;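 further: negative B-score means less thallium flux so channel inhibition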
PHOSPHO1 inh = PubChem AID 1565; Phosphoethanolamine/phosphocholine phosphatase (Homo sapiens), Q8TCT1; recombinant PHOSPHO1, absorbance phosphatase assay; inhibition, % at 13.3 µM; 1.1% of 290,000 active; in the data active means inhibition above about 60%
KCNQ1 pot = potentiators or activators of KCNQ1 channel, primary screen, cell-based, thallium flux, high-throughput. Potassium voltage-gated channel subfamily KQT member 1 (Homo sapiens), P51787. CHO-K1 KCNQ1, thallium flux FluxOR fluorescence; active compounds read high. B-score at 10 µM. 0.35% of 310,000 active. AID 2648, 2010;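 active means fluorescence ratio B-score, a plate-corrected score, at least three library SD, with initial intensity B-score within 5 SD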
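assay system = CHO-K1 cells stably expressing KCNQ1 | medium = assay buffer, equal DMSO in all wells | timing = 37 °C overnight plating, 90-min dark dye load, 20-min compound pretreatment | measured by = kinetic FluxOR thallium fluorescence, 10-s 1-Hz baseline, 110-s post-stimulus read | measure = fluorescence change relative to baseline, converted to B score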
hERG protect = hERG rescue from dofetilide block, primary screen, cell-based, CHO-hERG, FluxOR thallium flux, dofetilide IC70. Voltage-gated inwardly rectifying potassium channel KCNH2 (Homo sapiens), Q12809. dofetilide IC70 present. activation (rescue from dofetilide block), less the hit threshold, % at 10 µM. 0.51% of 310,000 active. AID 1511, 2009;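 active means activation above the mean of controls blocked by dofetilide plus 5 SD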;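 further: thallium influx through hERG after potassium depolarization seen as dye fluorescence rise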
KCNQ1 block = inhibitors of human KCNQ1 channel, primary screen, cell-based, thallium flux, high-throughput | B-score at 10 µM | 1.3% of 310,000 active | CHO-K1 KCNQ1, FluxOR thallium flux fluorescence; active compounds read high | Potassium voltage-gated channel subfamily KQT member 1 (Homo sapiens), P51787;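 active means compounds whose thallium flux B-score, printed positive for inhibition, exceeds three library SD while starting fluorescence stays within three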;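 further: channel opened by potassium depolarization with thallium stimulus after 20 min compound exposure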
KCNK3 block = human KCNK3 channel inhibitors, primary screen, CHO cells, FluxOR thallium flux, B-score | 0.84% of 340,000 active | FluxOR fluorescence; active compounds read low | Potassium channel subfamily K member 3 (Homo sapiens), O14649 | AID 602410, 2012 | B-score at 10 µM;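 active means B-score under library mean minus 4 SD, starting fluorescence ratio at most library mean plus 5 SD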;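 further: more negative B-score means stronger inhibition of thallium flux through KCNK3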
KCNQ1 inh valid = KCNQ1 potassium channel inhibitors, confirmation, cell-based, Tl flux, duplicate; KCNQ1 cell line, FluxOR thallium flux fluorescence; inhibition, % at 10 µM; shares compounds with KCNQ1 block; 93% of 1,600 active;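 active means primary screen active, with duplicate mean exceeding buffer control mean plus 3 SD of buffer wells, cut at about 28% in these data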
CHO KCNQ1 ctr = thallium flux effects in parental CHO cells, counter-screen for KCNQ1 inhibitor project, cell-based, Tl flux | shares compounds with KCNQ1 block | AID 588366, 2011 | parental CHO-K1, FluxOR thallium flux fluorescence ratio; active compounds read low; zero means no signal rise above baseline | 21% of 1,600 active | fluorescence ratio (Tl flux) at 10 µM;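 active means mean of duplicate thallium-flux fluorescence ratios in parental host cells more than 5 SD below the buffer control mean, cut at about 0.38 in these data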;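 further: ratio is peak minus minimum fluorescence divided by baseline fluorescence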
KCNQ1 ephys val = KCNQ1 channel inhibitors, confirmation, orthogonal assay, cell-based, automated electrophysiology | shares compounds with KCNQ1 block | 20% of 490 active | KCNQ1-CHO cells, automated patch clamp current | calls only at 10 µM | AID 624120, 2012;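 active means KCNQ1 current drop exceeding 3 SD of negative control wells, seen in both duplicate runs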;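 further: steady state current during a 2 s step from -80 to +40 mV; negative values mean current inhibition and positive values mean potentiation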
KCNQ2 inh = KCNQ2 channel inhibition, selectivity assay for KCNQ1 inhibitor project, cell-based. shares compounds with KCNQ1 block. KCNQ2 cells, FluxOR thallium flux fluorescence. inhibition, % at 10 µM. 71% of 1,600 active;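 active means mean percent inhibition of the KCNQ2 thallium signal more than 5 SD above the buffer-only control wells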;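 further: KCNQ2 expressed in CHO cells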
Target sequence (O88943 whole entry, looked up): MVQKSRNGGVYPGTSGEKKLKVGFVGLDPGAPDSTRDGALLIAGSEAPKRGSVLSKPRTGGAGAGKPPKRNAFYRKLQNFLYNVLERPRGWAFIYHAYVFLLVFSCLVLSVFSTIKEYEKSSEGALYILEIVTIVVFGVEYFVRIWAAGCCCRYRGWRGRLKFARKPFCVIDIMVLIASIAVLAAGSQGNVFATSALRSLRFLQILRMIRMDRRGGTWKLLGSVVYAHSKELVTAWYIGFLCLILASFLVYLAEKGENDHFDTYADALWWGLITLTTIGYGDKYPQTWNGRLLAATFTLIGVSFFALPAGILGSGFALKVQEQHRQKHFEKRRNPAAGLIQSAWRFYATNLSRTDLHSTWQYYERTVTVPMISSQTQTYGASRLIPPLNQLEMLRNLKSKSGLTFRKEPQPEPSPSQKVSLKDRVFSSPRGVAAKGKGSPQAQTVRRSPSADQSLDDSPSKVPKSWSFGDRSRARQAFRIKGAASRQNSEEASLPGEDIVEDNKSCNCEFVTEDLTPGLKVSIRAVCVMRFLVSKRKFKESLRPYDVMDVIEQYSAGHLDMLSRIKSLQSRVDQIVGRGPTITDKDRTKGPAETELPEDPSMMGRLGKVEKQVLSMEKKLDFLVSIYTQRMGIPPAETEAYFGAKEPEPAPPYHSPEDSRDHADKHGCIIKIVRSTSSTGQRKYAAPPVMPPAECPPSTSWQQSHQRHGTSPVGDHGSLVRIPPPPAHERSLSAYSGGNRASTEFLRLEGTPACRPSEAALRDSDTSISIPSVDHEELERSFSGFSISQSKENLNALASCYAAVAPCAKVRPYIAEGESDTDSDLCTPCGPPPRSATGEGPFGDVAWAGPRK
KCNQ1 KCNE1 spec = KCNQ1/KCNE1 channel inhibition, selectivity assay for KCNQ1 inhibitor project, CHO-K1 cells, thallium flux, FluxOR | inhibition, % at 10 µM | shares compounds with KCNQ1 block | FluxOR thallium flux fluorescence | 77% of 1,600 active;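 active means mean percent inhibition of duplicate wells above the buffer-only control mean plus 3 SD of those controls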
KCNK9 inh conf = KCNK9 potassium channel inhibitors, confirmation, HEK293 cells, thallium flux, duplicate; FluxOR thallium flux fluorescence; inhibition, % at 10 µM; shares compounds with KCNK9 block; 43% of 4,900 active;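 active means thallium signal inhibited by more than 5 SD of the compound-free buffer control wells, on both duplicate plates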
Kir21 sel = mouse Kir2.1 channel inhibition, confirmation, selectivity assay for KCNK9 modulator project, cell-based, HEK293, thallium flux | shares compounds with KCNK9 block | Kir2.1 cells, FluxOR thallium flux fluorescence | inhibition, % at 10 µM | 4% of 4,900 active | AID 492993, 2010;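 active means thallium signal drop more than 5 SD beyond the mean of the no-compound control wells, seen in both duplicate plates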;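 further: signal is fluorescence rise after thallium addition divided by baseline fluorescence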
KCNK9 uninduced = thallium flux in non-induced HEK293 cells, confirmation, counter-screen for KCNK9 inhibitor project, cell-based, second counter screen, non-induced KCNK9-HEK293; shares compounds with KCNK9 block; FluxOR thallium flux; inhibition, % at 10 µM; 40% of 4,900 active; AID 492997, 2010;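 active means thallium signal drop beyond 5 SD of the untreated control mean, on both duplicate plates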
Of the large screens only hits and unclear results are named; the others gave an inactive call (follow-up assays come after a bar, where shown).

COc1ccccc1C(=O)NCC(=O)OCC(=O)Nc1cccc(S(=O)(=O)N(C)C)c1	none
CCCN(CC(=O)Nc1cc(Cl)cc(Cl)c1)CC(=O)Nc1ccc(F)c(F)c1F	KCNK9 block -13.3, KCNQ1 block 6 | KCNQ1 inh valid 132.0 | CHO KCNQ1 ctr 0.331 | KCNQ2 inh 119.3% | KCNQ1 KCNE1 spec 159.0% | KCNK9 inh conf 55.0% | Kir21 sel inactive | KCNK9 uninduced 46.5%
CCCCCC(=O)NNC(=S)NC(=O)c1ccc([N+](=O)[O-])cc1	none
CCN(Cc1ccccc1)C(c1ccc(C)cc1)c1nnnn1C(C)(C)CC (stereo unspecified)	KCNK9 block -12.8, KCNQ1 block 8 | KCNQ1 inh valid 111.5 | CHO KCNQ1 ctr inactive | KCNQ1 ephys val inactive | KCNQ2 inh 112.0% | KCNQ1 KCNE1 spec 85.5% | KCNK9 inh conf 58.5% | Kir21 sel inactive | KCNK9 uninduced 50.0%
NC(=S)NN=C1CCC2(CCCCC2)CC1	none (no result: KCNK9 block, PHOSPHO1 inh, KCNQ1 pot, hERG protect, KCNQ1 block)
Cc1cccc(/C=C/c2onc(C)c2S(=O)(=O)N2CCC(C(=O)N3CCC(C)CC3)CC2)c1	KCNQ1 block 6 | KCNQ1 inh valid 51.5 | CHO KCNQ1 ctr inactive | KCNQ2 inh inactive | KCNQ1 KCNE1 spec 56.5% | KCNK9 inh conf inactive | Kir21 sel inactive | KCNK9 uninduced inactive
CSc1nsc(NC(=O)Cc2ccccc2)n1	none
O=[N+]([O-])c1ccc(SCc2ccco2)cc1N1CCOCC1	none | KCNK9 inh conf inactive | Kir21 sel inactive | KCNK9 uninduced inactive
Cc1nnc(SCC(=O)NC(=O)NCc2ccco2)s1	none
CC(C(=O)N1CCCc2ccccc21)N1CCN(S(=O)(=O)c2ccccc2F)CC1 (stereo unspecified)	none | KCNK9 inh conf inactive | Kir21 sel inactive | KCNK9 uninduced inactive
Cc1ccc(/C=N/N2CCN(Cc3cccc4ccccc34)CC2)s1	none (no result: PHOSPHO1 inh) | KCNK9 inh conf inactive | Kir21 sel inactive | KCNK9 uninduced inactive
CCc1ccccc1NCC(=O)Nc1ccc(Cl)c(C(F)(F)F)c1	KCNQ1 block 8 | KCNQ1 inh valid 50.0 | CHO KCNQ1 ctr inactive | KCNQ2 inh 61.7% | KCNQ1 KCNE1 spec inactive | KCNK9 inh conf inactive | Kir21 sel inactive | KCNK9 uninduced 39.5%
Cc1cc(C)c(S(=O)(=O)c2ccccc2C)c(SCC(C)C)n1	KCNK9 block -14.2, KCNQ1 block 9 | KCNQ1 inh valid 115.0 | CHO KCNQ1 ctr inactive | KCNQ1 ephys val inactive | KCNQ2 inh 112.0% | KCNQ1 KCNE1 spec 95.0% | KCNK9 inh conf 50.0% | Kir21 sel inactive | KCNK9 uninduced 41.5%
Cn1nc(C(C)(C)C)cc1NC(=O)Nc1ccc(Cl)cc1	KCNQ1 block 7 | KCNQ1 inh valid 83.0 | CHO KCNQ1 ctr inactive | KCNQ2 inh inactive | KCNQ1 KCNE1 spec inactive
O=C(Nc1ccc(NC(=S)NC(=O)c2ccccc2F)cc1)c1cccs1	KCNQ1 block 6 | KCNQ1 inh valid 94.5 | CHO KCNQ1 ctr inactive | KCNQ1 ephys val active | KCNQ2 inh 63.3% | KCNQ1 KCNE1 spec 132.5%
CN(C(=O)CSc1nc(-c2ccc(C(C)(C)C)cc2)c(C#N)c(=O)[nH]1)C1CCCCC1	KCNQ1 block 7 | KCNQ1 inh valid 54.5 | CHO KCNQ1 ctr inactive | KCNQ2 inh 79.3% | KCNQ1 KCNE1 spec inactive | KCNK9 inh conf inactive | Kir21 sel inactive | KCNK9 uninduced 29.0%
N#Cc1nc(COc2ccc(F)cc2)oc1N1CCCCC1	none | KCNK9 inh conf inactive | Kir21 sel inactive | KCNK9 uninduced inactive
CC(=O)c1sc2nc(-c3cccs3)cc(C(F)(F)F)c2c1N	KCNK9 block -9.14, KCNQ1 block 7 | KCNQ1 inh valid 104.0 | CHO KCNQ1 ctr 0.29 | KCNQ2 inh inactive | KCNQ1 KCNE1 spec 153.5% | KCNK9 inh conf 41.5% | Kir21 sel 30.0% | KCNK9 uninduced 65.5%
Cc1cc(C(=O)CSc2nc3ccc(Cl)cc3[nH]2)c(C)n1CC1CCCO1 (stereo unspecified)	PHOSPHO1 inh 100, KCNQ1 block 8 | KCNQ1 inh valid 126 | CHO KCNQ1 ctr inactive | KCNQ1 ephys val inactive | KCNQ2 inh 109% | KCNQ1 KCNE1 spec 121%
COc1cc(N2CCCC2)c(OC)cc1/C=c1/sc2nc3ccccc3n2c1=O	none (no result: KCNK9 block, KCNQ1 pot, hERG protect, KCNQ1 block, KCNK3 block)
CCOC(=O)c1ccccc1NC(=O)C1CCN(c2ncnc3sc(C)c(C)c23)CC1	KCNQ1 block 10, KCNK3 block -8.93 (no result: PHOSPHO1 inh) | KCNQ1 inh valid 89.0 | CHO KCNQ1 ctr inactive | KCNQ1 ephys val inactive | KCNQ2 inh 132.0% | KCNQ1 KCNE1 spec 130.5% | KCNK9 inh conf inactive | Kir21 sel inactive | KCNK9 uninduced 32.0%
